# Experimental data: ChEMBL document CHEMBL1154266, “Synthesis, conformational analysis, and biological evaluation of 19-nor-vitamin D3 analogues with A-ring modifications” (J Med Chem, 2009)
# Values joined by “and” are separate entries in the source; they are usually repeats but may differ in a detail not shown here. Identical values can stand only once.
# What was measured:
# [1] = target: T1, Vitamin D3 receptor (Sus scrofa) (UniProt A3RGC1); assay: Displacement of [3H]1-alpha,25-(OH)2D3 from VDR in pig intestinal mucosa at EC50 relative to 1-alpha,25-(OH)2D3; type: tissue-based
# T1 sequence (whole entry): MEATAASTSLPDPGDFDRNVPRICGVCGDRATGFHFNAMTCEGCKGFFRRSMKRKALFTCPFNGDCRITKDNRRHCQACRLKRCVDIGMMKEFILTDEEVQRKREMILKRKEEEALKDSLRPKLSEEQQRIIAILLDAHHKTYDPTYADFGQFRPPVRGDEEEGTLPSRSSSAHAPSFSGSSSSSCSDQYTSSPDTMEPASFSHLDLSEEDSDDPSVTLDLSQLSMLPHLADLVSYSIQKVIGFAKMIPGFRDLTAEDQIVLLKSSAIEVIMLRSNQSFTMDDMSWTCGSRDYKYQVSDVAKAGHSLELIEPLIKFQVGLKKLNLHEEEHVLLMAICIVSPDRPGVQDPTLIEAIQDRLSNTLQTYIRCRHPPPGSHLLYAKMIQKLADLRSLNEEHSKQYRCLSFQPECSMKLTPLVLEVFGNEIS
# Summary of the method: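 Binding to vitamin D receptor (VDR), […]. Values are mean ± SD, n = 3.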
# MCF7 [2] = assay: Antiproliferative activity against human MCF7 cells at EC50 after 72 hrs by [3H]thymidine incorporation assay relative to 1-alpha,25-(OH)2D3; type: functional
# Summary of the method: (§1)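 MCF-7 breast cancer cells; proliferation read by [³H]thymidine incorporation. Inhibition was scored at 10^-6 M, and the concentration giving half-maximal response was derived. Values are mean ± SD, n = 3.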
# [3] = target: T1, Vitamin D3 receptor (Sus scrofa); assay: Ratio of 1-alpha,25-(OH)2D3 to compound affinity for binding to VDR in pig intestinal mucosa
# Mus musculus [4] = assay: Toxicity in NMRI mouse assessed as induction of calcemic effect at 20 ug/kg, ip daily for 7 consecutive days measured after day 7 by colorimetric assay; type: organism-based; conditions: in vivo, 0.02 mg/kg
# Summary of the method: (§2)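 Mice received a daily injection of compound. The calcemic effect was read as the percent increase in serum calcium levels.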
# [5] = Toxicity in ip dosed NMRI mouse assessed as maximum tolerable dose inducing minimal increase in serum calcium level administered daily for 7 consecutive days measured after day 7 by colorimetric assay; type: organism-based; conditions: in vivo
# Mus musculus [6] = assay: Toxicity in NMRI mouse assessed as increase in serum calcium level at 0.1 ug/kg, ip daily for 7 consecutive days measured after day 7 by colorimetric assay; type: organism-based; conditions: in vivo, 0.0001 mg/kg; summary of the method: as §2
# MCF7 [7] = assay: Antiproliferative activity against human MCF7 cells at 1 uM after 72 hrs by [3H]thymidine incorporation assay; type: functional; summary of the method: as §1
# MCF7 [8] = assay: Ratio of 1-alpha,25-(OH)2D3 to compound antiproliferative activity against human MCF7 cells at EC50 after 72 hrs by [3H]thymidine incorporation assay; type: functional
# Mus musculus [9] = assay: Toxicity in NMRI mouse assessed as increase in serum calcium level at 100 ug/kg, ip daily for 7 consecutive days measured after day 7 by colorimetric assay; type: organism-based; conditions: in vivo, 0.1 mg/kg; summary of the method: as §2
# Mus musculus [10] = assay: Toxicity in NMRI mouse assessed as induction of calcemic effect at 100 ug/kg, ip daily for 7 consecutive days measured after day 7 by colorimetric assay; type: organism-based; conditions: in vivo, 0.1 mg/kg; summary of the method: as §2
# Mus musculus [11] = assay: Toxicity in NMRI mouse assessed as induction of calcemic effect at 40 ug/kg, ip daily for 7 consecutive days measured after day 7 by colorimetric assay; type: organism-based; conditions: in vivo, 0.04 mg/kg; summary of the method: as §2
SMILES,Activity [1],Activity (MCF7 [2]) [%],further results
C[C@H](CCCC(C)(C)O)[C@H]1CC[C@H]2/C(=C/C=C3/C[C@@H](O)[C@H](O)[C@@H](O)C3)CCC[C@]12C,0.4%,5,
C[C@H](CCCC(C)(C)O)[C@H]1CC[C@H]2/C(=C/C=C3C[C@@H](O)C(O)[C@H](O)C3)CCC[C@]12C (stereo not given in full) [listing 1 of 2 here],20% and 10%,,Ratio [3]: 5 and 10
C[C@H](CCCC(C)(C)O)[C@H]1CC[C@H]2/C(=C/C=C3\C[C@@H](O)[C@@H]4O[C@@H]4C3)CCC[C@]12C,25%,16,Activity (Mus musculus [4]): Non-toxic
C=C1/C(=C\C=C2/CCC[C@]3(C)[C@@H]([C@H](C)CCCC(C)(C)O)CC[C@@H]23)C[C@@H](O)C[C@@H]1O [CALCITRIOL],,,MTD at 7 days [5]: 0.0001 mg/kg/day; Activity (Mus musculus [6]): 27%
C[C@H](CCCC(C)(C)O)[C@H]1CC[C@H]2/C(=C/C=C3\C[C@@H](O)[C@H](O)[C@@H](O)C3)CCC[C@]12C,5%,5,
[H][C@@]12CC[C@]([H])([C@H](C)CCCC(C)(C)O)[C@@]1(C)CCC/C2=C\C=C1\C[C@@H](O)[C@H](O)[C@H](O)C1 (stereo not given in full),,20,Activity (MCF7 [7]): 60%; Ratio (MCF7 [8]): 5; Activity (Mus musculus [9]): 13%; Activity (Mus musculus [10]): Non-toxic
C[C@H](CCCC(C)(C)O)[C@H]1CC[C@H]2/C(=C/C=C3/C[C@@H](O)[C@@H]4O[C@@H]4C3)CCC[C@]12C,0.4%,1,Activity (Mus musculus [11]): Non-toxic
C[C@H](CCCC(C)(C)O)[C@H]1CC[C@H]2/C(=C/C=C3C[C@@H](O)C(O)[C@H](O)C3)CCC[C@]12C (stereo not given in full) [listing 2 of 2 here],,5,
